# Legend:
# SF-268 = assay: Antiproliferative activity against human SF268 cells after 48 hrs; format: functional; conditions: SF-268, 48 h
# Procedure, shortened: (§1)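 NCI 60-cell screen. Cells were grown in RPMI 1640 with 5% FBS and 2 mM L-glutamine, then plated at 5,000–40,000 cells/well according to doubling time and preincubated for 24 h at 37 °C in 5% CO2. Compounds were dissolved in DMSO at 400× the top final concentration and tested at five 10-fold dilutions from 10−4 to 10−8 M for 48 h. Growth was read spectrophotometrically; GI50 is 50% net protein reduction.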
# NCI-H23 = assay: Antiproliferative activity against human NCI-H23 cells after 48 hrs; format: functional; conditions: NCI-H23, 48 h; procedure, shortened: as §1
# NCI-H226 = assay: Antiproliferative activity against human NCI-H226 cells after 48 hrs; format: functional; conditions: NCI-H226, 48 h; procedure, shortened: as §1
# MDA-MB-435 = assay: Antiproliferative activity against human MDA-MB-435 cells after 48 hrs; format: functional; conditions: Homo sapiens, MDA-MB-435, 48 h; procedure, shortened: as §1
# OVCAR-8 = assay: Antiproliferative activity against human OVCAR8 cells after 48 hrs; format: functional; conditions: OVCAR-8, 48 h; procedure, shortened: as §1
# Hs-578T = assay: Antiproliferative activity against human HS578T cells after 48 hrs; format: functional; procedure, shortened: as §1
# Malme-3M = assay: Antiproliferative activity against human MALME3M cells after 48 hrs; format: functional; procedure, shortened: as §1
# OVCAR-3 = assay: Antiproliferative activity against human OVCAR-3 cells after 48 hrs; format: functional; conditions: OVCAR-3, 48 h; procedure, shortened: as §1
# HCC 2998 = assay: Antiproliferative activity against human HCC2998 cells after 48 hrs; format: functional; conditions: HCC 2998, 48 h; procedure, shortened: as §1
# HCT-116 = assay: Antiproliferative activity against human HCT116 cells after 48 hrs; format: functional; conditions: HCT-116, 48 h; procedure, shortened: as §1
# K562 = assay: Antiproliferative activity against human K562 cells after 48 hrs; format: functional; conditions: K562, 48 h; procedure, shortened: as §1
# U-251 = assay: Antiproliferative activity against human U251 cells after 48 hrs; format: functional; conditions: U-251, 48 h
# Procedure, shortened: (§2)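 NCI 60-cell-line screen. Lines grown in RPMI 1640 with 5% fetal bovine serum and 2 mM L-glutamine, plated at 5,000–40,000 cells/well according to doubling time, left 24 h at 37 °C in 5% CO2. Drug stocks in DMSO at 400-fold the top final concentration. Five 10-fold dilutions, 10−4 to 10−8 M, incubated 48 h. Growth read spectrophotometrically as net protein; GI50 taken as 50% reduction.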
# MCF7 [1] = assay: Drug level in human MCF7 cells at 10 uM per 10^6 cells after 0.5 hrs; format: ADME, cell-based; conditions: mcf7, 0.5 h
# Procedure, shortened: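 MCF7 cells kept in RPMI 1640 with 10% fetal calf serum at 37 °C, 5% CO2, then treated with 10 μM analog. Intracellular analog measured over time by HPLC-MS in positive-ion MRM mode. Quantified against calibration curves made by spiking an artificial matrix with standards plus internal standard, using analyte/IS peak-area ratios and linear regression. Reported as pmol per 1×10^6 cells.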
# ACHN = assay: Antiproliferative activity against human ACHN cells after 48 hrs; format: functional; procedure, shortened: as §1
# OVCAR-4 = assay: Antiproliferative activity against human OVCAR4 cells after 48 hrs; format: functional; conditions: OVCAR-4, 48 h; procedure, shortened: as §1
# BT-549 = assay: Antiproliferative activity against human BT549 cells after 48 hrs; format: functional; conditions: BT-549, 48 h; procedure, shortened: as §1
# RXF 393 = assay: Antiproliferative activity against human RXF393 cells after 48 hrs; format: functional; conditions: RXF 393, 48 h; procedure, shortened: as §1
# COLO 205 = assay: Antiproliferative activity against human COLO205 cells after 48 hrs; format: functional; conditions: COLO 205, 48 h; procedure, shortened: as §1
# NCI-H522 = assay: Antiproliferative activity against human NCI-H522 cells after 48 hrs; format: functional; conditions: NCI-H522, 48 h; procedure, shortened: as §1
# SW-620 = assay: Antiproliferative activity against human SW620 cells after 48 hrs; format: functional; conditions: SW-620, 48 h; procedure, shortened: as §2
# OVCAR-5 = assay: Antiproliferative activity against human OVCAR5 cells after 48 hrs; format: functional; conditions: OVCAR-5, 48 h; procedure, shortened: as §1
# MCF7 [2] = assay: Antiproliferative activity against human MCF7 cells after 48 hrs; format: functional, cell-based; conditions: MCF7, 48 h
# A549 = assay: Antiproliferative activity against human A549 cells after 48 hrs; format: functional; conditions: A549, 48 h; procedure, shortened: as §1
# SNB-75 = assay: Antiproliferative activity against human SNB75 cells after 48 hrs; format: functional; conditions: SNB-75, 48 h; procedure, shortened: as §1
# [3] = Antiproliferative activity against human […] cells after 48 hrs; format: functional; procedure, shortened: as §1
# SK-MEL-5 = assay: Antiproliferative activity against human SKMEL5 cells after 48 hrs; format: functional; conditions: SK-MEL-5, 48 h; procedure, shortened: as §1
# SF-539 = assay: Antiproliferative activity against human SF539 cells after 48 hrs; format: functional; conditions: SF-539, 48 h; procedure, shortened: as §1
# [4] = read-out: Log LC50 (the source's name) (converted)
smiles,measurement,setting,value
C[C@H](NC(=O)CCCCCCCCCCCCCCC[n+]1ccccc1)[C@H](O)c1ccccc1.[Br-],GI50,SF-268,3.24 µM
same,LC50,SF-268,43.7 µM
same,TGI,SF-268; read-out: Log TGI (converted),13.2 µM
same,GI50,NCI-H23,2.95 µM
same,CC50,NCI-H23; [4],49 µM
same,TGI,NCI-H23; read-out: Log TGI (converted),15.5 µM
same,GI50,NCI-H226,6.46 µM
same,CC50,NCI-H226; [4],89.1 µM
same,TGI,NCI-H226; read-out: Log TGI (converted),26.9 µM
same,GI50,MDA-MB-435,2.63 µM
same,LC50,MDA-MB-435,25.7 µM
same,TGI,MDA-MB-435; read-out: Log TGI (converted),7.24 µM
same,GI50,OVCAR-8,3.89 µM
same,CC50,OVCAR-8; [4],> 100 µM
same,TGI,OVCAR-8; read-out: Log TGI (converted),22.9 µM
same,GI50,Hs-578T,3.24 µM
same,LC50,Hs-578T,> 100 µM
same,TGI,Hs-578T; read-out: Log TGI (converted),13.5 µM
same,GI50,Malme-3M,2.45 µM
same,LC50,Malme-3M,20 µM
same,TGI,Malme-3M; read-out: Log TGI (converted),5.89 µM
same,GI50,OVCAR-3,1.32 µM
same,LC50,OVCAR-3,26.3 µM
same,TGI,OVCAR-3; read-out: Log TGI (converted),6.46 µM
same,GI50,HCC 2998,1.55 µM
same,CC50,HCC 2998; [4],30.9 µM
same,TGI,HCC 2998; read-out: Log TGI (converted),7.41 µM
same,GI50,HCT-116,3.47 µM
same,LC50,HCT-116,38.9 µM
same,TGI,HCT-116; read-out: Log TGI (converted),14.8 µM
same,GI50,K562,0.912 µM
same,LC50,K562,77.6 µM
same,TGI,K562; read-out: Log TGI (converted),15.8 µM
same,GI50,U-251,2.95 µM
same,CC50,U-251; [4],38.9 µM
same,TGI,U-251; read-out: Log TGI (converted),13.8 µM
same,Drug uptake,MCF7 [1],800 pmol
same,GI50,ACHN,21.9 µM
same,CC50,ACHN; [4],91.2 µM
same,TGI,ACHN; read-out: Log TGI (converted),44.7 µM
same,GI50,OVCAR-4,1.66 µM
same,LC50,OVCAR-4,42.7 µM
same,TGI,OVCAR-4; read-out: Log TGI (converted),12.3 µM
same,LC50,BT-549,8.71 µM
same,TGI,BT-549; read-out: Log TGI (converted),0.851 µM
same,GI50,RXF 393,12 µM
same,CC50,RXF 393; [4],74.1 µM
same,TGI,RXF 393; read-out: Log TGI (converted),29.5 µM
same,GI50,COLO 205,1.05 µM
same,CC50,COLO 205; [4],31.6 µM
same,TGI,COLO 205; read-out: Log TGI (converted),4.9 µM
same,GI50,NCI-H522,2.04 µM
same,CC50,NCI-H522; [4],50.1 µM
same,TGI,NCI-H522; read-out: Log TGI (converted),13.2 µM
same,GI50,SW-620,6.92 µM
same,LC50 (concentration killing 50% of cells),SW-620,45.7 µM
same,TGI,SW-620; read-out: Log TGI (converted),20 µM
same,GI50,OVCAR-5,11 µM
same,CC50,OVCAR-5; [4],51.3 µM
same,TGI,OVCAR-5; read-out: Log TGI (converted),24 µM
same,GI50,MCF7 [2],1.48 µM
same,LC50,MCF7 [2],20.9 µM
same,TGI,MCF7 [2]; read-out: Log TGI (converted),4.79 µM
same,GI50,A549,5.13 µM
same,CC50,A549; [4],67.6 µM
same,TGI,A549; read-out: Log TGI (converted),21.9 µM
same,GI50,SNB-75,1.7 µM
same,CC50,SNB-75; [4],38 µM
same,TGI,SNB-75; read-out: Log TGI (converted),11.2 µM
same,GI50,[3],3.63 µM
same,LC50,[3],42.7 µM
same,TGI,[3]; read-out: Log TGI (converted),14.8 µM
same,GI50,SK-MEL-5,1.62 µM
same,CC50,SK-MEL-5; [4],9.55 µM
same,TGI,SK-MEL-5; read-out: Log TGI (converted),3.89 µM
same,GI50,SF-539,3.39 µM
same,LC50,SF-539,39.8 µM
same,TGI,SF-539; read-out: Log TGI (converted),14.1 µM

# — ChEMBL document CHEMBL1143122, “Novel analogs of D-e-MAPP and B13. Part 1: synthesis and evaluation as potential anticancer agents” (Bioorg Med Chem, 2008)
